Results: PubChem BioAssay
Inconclusive results are not listed.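 How the source made its calls, unless noted: active means RAM network inhibition above 8.4% in each of two replicates, 3 SD over the compound average; inconclusive means above 8.4% inhibition in only one replicate; inactive means 8.4% inhibition or less in each replicate.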

Assays:
[1] = S. cerevisiae growth inhibition in permissive medium (OD615), pilot counter-assay for S. cerevisiae lifespan shortening project, permissive growth control (AID 705;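 active means growth inhibition above 25% in both replicates, a cutoff set 3 SD above the mean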); details: OD615, 24 h, at 10 µM, stronger effect = higher value
In short: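 System: Engineered DeaD yeast | Buffer or medium: SC raffinose/galactose permissive medium | Doses: 10 µM single dose, 0.25% DMSO | Times: 24 h exposure, 30 °C | Measured by: OD615 turbidity read | Read-out: Yeast growth inhibition indicated by reduced 24 h OD615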

[2] = S. cerevisiae growth inhibition in restrictive medium, OD615, pilot screen, restrictive growth control, yeast lifespan reduction project (AID 706;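 active means growth inhibition above a set limit, 3 SD over mean compound inhibition, in both replicates, cut at about 43% in these data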;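 further: modified DeaD lifespan yeast strain shifted to restrictive glucose medium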); details: OD615, 48 h, at 10 µM, stronger effect = higher value
In short: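 Assay system: engineered S. cerevisiae DeaD strain; Buffer or medium: CSMM-D glucose medium; Dosing: 10 µM compound, 0.25% DMSO; Times: cell pre-growth 4 h, compound exposure 48 h, 30 °C; Detection: absorbance (optical density) measured at 615 nm.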

[3] = doxorubicin toxicity protection in MRP-1 cells – H69AR cells, CellTiter-Glo, duplicate, MRP-1 activator project, pilot screen (AID 807;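 active means viability increase at or above a cutoff of the median across tested compounds plus 3 SD, cut at about 8.5% in these data, passing the limit was not always enough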;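 further: compound pretreatment 18-22 h then 72 h combined with doxorubicin; 0% = doxorubicin alone and 100% = vehicle without doxorubicin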); details: H69AR viability with doxorubicin, CellTiter-Glo luminescence; at 10 µM; stronger effect = higher value
[4] = viability of HCT116 without oncogenic beta-catenin – human colon tumor cells, pilot screen (AID 823;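 active means cell viability at or below a set limit in both duplicate runs, the limit being the all-compound median minus 4 SD, cut at about 23% in these data, passing the limit was not always enough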;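 further: 0% = wells killed by 20 µM Hyamine and 100% = untreated DMSO cell wells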); details: HCT116 beta-catenin knockout viability, CellTiter-Glo, 60 h; at 10 µM; stronger effect = lower value
[5] = viability of PTEN-null HCT116 cells – cell-based, HCT116 clonal line, CellTiter-Glo, pilot screen (AID 824;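 active means viability at or below 27.92% in each of two runs, the all-compound median minus 4 SD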;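 further: 0% = 20 µM Hyamine control and 100% = vehicle cell control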); details: HCT116 PTEN-deleted viability, 60 h, at 10 µM, stronger effect = lower value
[6] = RAM pathway blockade in budding yeast – dse1pr::URA3 reporter, 5-FOA selection, pilot screen (AID 869;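 active means inhibition over a set limit, the all-compound mean plus 3 SD, in both replicate runs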;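 further: 0% = DMSO wells with no growth and 100% = 10 µM 1-NA-PP1 with full growth; RAM network block rescues cells from 5-FOA so hits raise OD615 growth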); details: S. cerevisiae dse1pr::URA3 5-FOA growth, OD615, 2 d; at 10 µM; stronger effect = higher value; strain carries analog-sensitive mutant Cbk1 kinase
[7] = RAM signaling pathway blockade in yeast – S. cerevisiae, Pdr1DBD-CYC8 efflux-inhibited sensitized strain, primary screen (AID 1298);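 further: 0% = DMSO untreated cells without growth and 100% = 10 µM 1-NA-PP1 full growth; higher means more yeast growth rescued from 5-FOA killing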; details: S. cerevisiae cbk1-as DSE1-URA3 strain, 5-FOA growth OD615, 2 d; at 50 µM; stronger effect = higher value

COc1ccc(NC(=O)C2CCCN(S(=O)(=O)c3cccc4cccnc34)C2)c(OC)c1 (stereo not drawn)
inactive: growth inhibition [1] -9.1% | growth inhibition [2] -2.73% | viability increase [3] -2.29% | viability [4] 70.4% | viability [5] 70.7% | inhibition [6] 1.19% | RAM network inhibition [7] 9.52%

CCOc1ccccc1N(CC)C(=O)Cn1ncc2c(=O)oc3ccccc3c21
inactive: growth inhibition [1] -11.6% | growth inhibition [2] -7.42% | viability increase [3] -1.85% | viability [4] 95.7% | viability [5] 96.2% | inhibition [6] -0.255% | RAM network inhibition [7] 4.3%

c1ccc(CNc2nc3ccccc3n3cnnc23)nc1
inactive: growth inhibition [1] -13.7% | growth inhibition [2] -8.93% | viability increase [3] -1.36% | viability [4] 105% | viability [5] 88.5% | inhibition [6] -0.44% | RAM network inhibition [7] 3.37%

O=C(Nc1cccc(C(F)(F)F)c1)c1cnc2n(c1=O)CCS2
inactive: growth inhibition [1] -9.46% | growth inhibition [2] 5.56% | viability increase [3] 0.63% | viability [4] 108% | viability [5] 95.2% | inhibition [6] 2.6% | RAM network inhibition [7] 5.71%

CS(=O)(=O)N(CC(=O)NCc1ccco1)c1ccc(Cl)c(C(F)(F)F)c1
inactive: growth inhibition [1] -19% | growth inhibition [2] -22.3% | viability increase [3] -3.58% | viability [4] 92.8% | viability [5] 88.2% | inhibition [6] 0.705% | RAM network inhibition [7] 7.07%

Oc1cccc(/C=N/c2c(-c3ccco3)nc3ccccn23)c1
inactive: growth inhibition [1] -9.82% | growth inhibition [2] -4.22% | viability increase [3] -3.47% | viability [4] 87.7% | viability [5] 93.7% | inhibition [6] 2% | RAM network inhibition [7] 5.22%

CCOc1ccc(N(CC(=O)Nc2cccc(F)c2)S(=O)(=O)c2c(C)noc2C)cc1
inactive: growth inhibition [1] -3.51% | growth inhibition [2] -8.12% | viability increase [3] -5.24% | viability [4] 66.5% | viability [5] 56.2% | inhibition [6] 3.33% | RAM network inhibition [7] 5.5%

Cc1cc(C(=O)NCc2ccccc2)c(=O)[nH]c1C
inactive: growth inhibition [1] -15.4% | growth inhibition [2] -9.45% | viability increase [3] 0.83% | viability [4] 103% | viability [5] 90.3% | inhibition [6] 2.33% | RAM network inhibition [7] 0.52%

CCCC(=O)Nc1nnc(-c2ccc(Cl)s2)o1
inactive: growth inhibition [1] -6.95% | growth inhibition [2] 2.92% | viability increase [3] -3.1% | viability [4] 95.6% | viability [5] 91.2% | inhibition [6] 1.61% | RAM network inhibition [7] 1.6%

c1nc(N2CCCCC2)c2[nH]cnc2n1
inactive: growth inhibition [1] -2.33% | growth inhibition [2] -9.23% | viability increase [3] -5.39% | viability [4] 113% | viability [5] 102% | inhibition [6] 1.4% | RAM network inhibition [7] 2.24%

CC(=O)c1cccc(NC(=O)N2CCCC2C(=O)NCc2ccccc2)c1 (stereo not drawn)
inactive: growth inhibition [1] -6.55% | growth inhibition [2] -11.5% | viability increase [3] -1.13% | viability [4] 104% | viability [5] 100% | inhibition [6] 0.87% | RAM network inhibition [7] 1.46%

Cc1ccsc1C1NC(=O)c2c(sc3c2CCN(C)C3)N1 (stereo not drawn)
inactive: growth inhibition [1] -1.86% | growth inhibition [2] 1.39% | viability increase [3] -1.41% | viability [4] 97.5% | viability [5] 98.6% | inhibition [6] 1.37% | RAM network inhibition [7] -0.83%

COc1cc(C2NC(=O)N(C)C3=C2C(=O)CCC3)cc(OC)c1OC (stereo not drawn)
inactive: growth inhibition [1] -3.03% | growth inhibition [2] -17.1% | viability increase [3] -0.05% | viability [4] 104% | viability [5] 99% | inhibition [6] 2.73% | RAM network inhibition [7] 4.71%

[O-]/[N+](=C\c1ccncc1)c1ccc(Br)cc1
inactive: growth inhibition [1] -15% | growth inhibition [2] -19.9% | viability increase [3] -4.14% | viability [4] 83.7% | viability [5] 87.9% | inhibition [6] 2.81% | RAM network inhibition [7] 6.02%

O=C(Nc1ccccc1)N1CCN2C(=O)c3ccccc3C12c1ccccc1 (stereo not drawn)
inactive: growth inhibition [1] -7.51% | growth inhibition [2] -1.31% | viability increase [3] -2.35% | viability [4] 89.9% | viability [5] 89.5% | inhibition [6] 1.29% | RAM network inhibition [7] 2.89%

OC(CN1c2ccccc2Sc2ccccc21)Cn1nnc2ccccc21 (stereo not drawn)
inactive: growth inhibition [1] -4.44% | growth inhibition [2] -9.12% | viability increase [3] -6.85% | viability [4] 72% | viability [5] 66.2% | inhibition [6] 1.69% | RAM network inhibition [7] 10.2%

OCCOCCn1c(-c2ccccc2)nc(=S)c2c1CCCC2
inactive: growth inhibition [1] -3.65% | growth inhibition [2] 14.6% | viability increase [3] -0.07% | viability [4] 102% | viability [5] 106% | inhibition [6] 0.73% | RAM network inhibition [7] 6.53%

COc1ccc(OC)c(NC(=O)C2CCCNC2=O)c1 (stereo not drawn)
inactive: growth inhibition [1] -6.08% | growth inhibition [2] -1.6% | viability increase [3] -1.67% | viability [4] 95.1% | viability [5] 94.5% | inhibition [6] 1.33% | RAM network inhibition [7] 1.33%

Nc1c(S(=O)(=O)c2ccccc2)c2nc3ccccc3nc2n1/N=C/c1ccco1
inactive: growth inhibition [1] -7.84% | growth inhibition [2] -8.93% | viability increase [3] -5.63% | viability [4] 51.5% | viability [5] 52% | inhibition [6] 2.34% | RAM network inhibition [7] 4.98%

Cc1ccc(Cn2c(Sc3nnc(C)s3)nc3c2c(=O)[nH]c(=O)n3C)cc1
inactive: growth inhibition [1] -1.77% | growth inhibition [2] -4.4% | viability increase [3] -2.58% | viability [4] 85.8% | viability [5] 78.6% | inhibition [6] 2.5% | RAM network inhibition [7] 1.84%

C=CCn1c(SCCN2CCCCC2)nc2c1c(=O)[nH]c(=O)n2C
inactive: growth inhibition [1] -3.65% | growth inhibition [2] 6.96% | viability increase [3] -1.07% | viability [4] 109% | viability [5] 99.8% | inhibition [6] 1.17% | RAM network inhibition [7] 1.65%

COc1ccc(Br)cc1C1CC(=O)N2CN(Cc3ccccc3)CSC2=C1C#N (stereo not drawn)
inactive: growth inhibition [1] 4.47% | growth inhibition [2] 12.8% | viability increase [3] -4.64% | viability [4] 85% | viability [5] 87.5% | inhibition [6] 2.63% | RAM network inhibition [7] 4.51%

Cn1c(Cn2c(=O)sc3ccccc32)nnc1SCC(=O)NCc1ccco1
inactive: growth inhibition [1] 0.17% | growth inhibition [2] 8.09% | viability increase [3] -4.73% | viability [4] 109% | viability [5] 104% | inhibition [6] 1.93% | RAM network inhibition [7] 6.92%

CC1(C)CC(=O)C=C(NCCN2CCN(C(=O)Nc3ccc(Cl)cc3)CC2)C1
inactive: growth inhibition [1] -1.03% | growth inhibition [2] 5.34% | viability increase [3] 1.25% | viability [4] 99.2% | viability [5] 101% | inhibition [6] 1.35% | RAM network inhibition [7] 4.07%
